What all share (format): functional
Assay [1] has as its system Colletotrichum camelliae. Put plainly: Antifungal activity against Colletotrichum camelliae assessed as inhibition of mycelial growth at 1500 ug/mL measured after 5 days of cultivation. The settings on record: 120 h, read-out: GI. The method in brief: (§1)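 Volatile constituents emulsified with emulsifier 0203-B (0.01% in medium) and mixed into PDA at 100, 500, 1000, 1500 or 2000 µg/mL in 9 cm plates. A 4 mm mycelial disk cut from a 4-day-old culture was placed centrally. Incubation was 5 days at 25 °C. Colony diameter was the mean of two readings. Inhibition = (C−T)×100/C against untreated and emulsifier controls. Three replicates.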

For assay [2], the system named is Colletotrichum camelliae. Put plainly: Antifungal activity against Colletotrichum camelliae assessed as inhibition of mycelial growth at 500 ug/mL measured after 5 days of cultivation. The settings on record: 120 h, read-out: GI. The method in brief: as §1
In assay [3] the test system is Colletotrichum camelliae. Put plainly: Antifungal activity against Colletotrichum camelliae assessed as inhibition of mycelial growth at 100 ug/mL measured after 5 days of cultivation. To be noted: 120 h, read-out: GI. The method in brief:
as §1

The subject of assay [4] is Colletotrichum camelliae. Put plainly: Antifungal activity against Colletotrichum camelliae assessed as inhibition of mycelial growth at 2000 ug/mL measured after 5 days of cultivation. The settings on record: 120 h, read-out: GI. The method in brief: as §1
In assay [5] the test system is Colletotrichum camelliae. As to the kind of experiment: Antifungal activity against Colletotrichum camelliae assessed as inhibition of mycelial growth measured after 5 days of cultivation. To be noted: 120 h. The procedure, abridged:
as §1

For assay [6], the system named is Colletotrichum camelliae. As to the kind of experiment: Antifungal activity against Colletotrichum camelliae assessed as inhibition of mycelial growth at 1000 ug/mL measured after 5 days of cultivation. The settings on record: 120 h, read-out: GI. The procedure, abridged:
as §1

Converted amounts (≈) assume the structure as drawn.

In general, MIC refers to the lowest concentration found to suppress growth.

As for `C=C[C@]1(C)CC[C@@H](C(C)(C)O)O1` [(E)-LINALOOL OXIDE], the inhibition of growth at 1500 µg/mL in the assay on Colletotrichum camelliae [1] is 48.1%. The inhibition of growth at 500 µg/mL in the assay with Colletotrichum camelliae [2] was 40.7%. Moreover, the inhibition of growth at 100 µg/mL with Colletotrichum camelliae [3] stood at 37%. Also, in the assay with Colletotrichum camelliae [4], the inhibition of growth at 2000 µg/mL was 57.4%. The MIC in the assay with Colletotrichum camelliae [5] is above 2380 µg/mL. In the assay on Colletotrichum camelliae [6], the inhibition of growth at 1000 µg/mL came to 44.4%.

As for `OCc1ccccc1` [BENZYL ALCOHOL], the inhibition of growth at 1500 µg/mL with Colletotrichum camelliae [1] was 68.5%. Moreover, in the assay with Colletotrichum camelliae [2], the inhibition of growth at 500 µg/mL came to 46.3%. In addition, in the assay with Colletotrichum camelliae [3], the inhibition of growth at 100 µg/mL turned out to be 44.4%. Further, in the assay with Colletotrichum camelliae [4], the inhibition of growth at 2000 µg/mL was found to be 83.3%. In the assay on Colletotrichum camelliae [5], the MIC amounted to 2600 µg/mL (≈ 24 mM). In the assay with Colletotrichum camelliae [6], the inhibition of growth at 1000 µg/mL came out at 61.1%.

Consider `CC/C=C\CCO` [CIS-3-HEXENOL], for which the inhibition of growth at 1500 µg/mL in the assay on Colletotrichum camelliae [1] was determined as 74.1%. Besides, the inhibition of growth at 500 µg/mL with Colletotrichum camelliae [2] is 44.4%. The inhibition of growth at 100 µg/mL with Colletotrichum camelliae [3] turned out to be 42.6%. Further, the inhibition of growth at 2000 µg/mL in the assay on Colletotrichum camelliae [4] was found to be 79.6%. Besides, the minimum inhibitory concentration (MIC) in the assay on Colletotrichum camelliae [5] is above 2120 µg/mL. In the assay on Colletotrichum camelliae [6], the inhibition of growth at 1000 µg/mL stood at 61.1%.

On to `C=C[C@]1(C)CC[C@H](C(C)(C)O)O1` [CIS-FURANOID], for which the inhibition of growth at 1500 µg/mL with Colletotrichum camelliae [1] was 48.1%. Besides, in the assay on Colletotrichum camelliae [2], the inhibition of growth at 500 µg/mL is 40.7%. In the assay on Colletotrichum camelliae [3], the inhibition of growth at 100 µg/mL was 37%. Also, the inhibition of growth at 2000 µg/mL in the assay on Colletotrichum camelliae [4] came out at 57.4%. Moreover, in the assay on Colletotrichum camelliae [5], the MIC was above 2380 µg/mL. Moreover, in the assay with Colletotrichum camelliae [6], the inhibition of growth at 1000 µg/mL was found to be 44.4%.

For `CC(C)=CCC/C(C)=C/CO` [GERANIOL], the inhibition of growth at 1500 µg/mL in the assay with Colletotrichum camelliae [1] came to 100%. The inhibition of growth at 500 µg/mL with Colletotrichum camelliae [2] came to 100%. Also, in the assay with Colletotrichum camelliae [3], the inhibition of growth at 100 µg/mL was determined as 58.1%. Also, the inhibition of growth at 2000 µg/mL in the assay with Colletotrichum camelliae [4] is 100%. For the same compound, the MIC in the assay with Colletotrichum camelliae [5] came out at 440 µg/mL (≈ 2.85 mM). Further, the inhibition of growth at 1000 µg/mL in the assay with Colletotrichum camelliae [6] turned out to be 100%.

As for `C=CC(C)(O)CCC=C(C)C` (stereo not drawn) [LINALOOL], in the assay with Colletotrichum camelliae [1], the inhibition of growth at 1500 µg/mL came out at 100%. For the same compound, the inhibition of growth at 500 µg/mL in the assay with Colletotrichum camelliae [2] was 46.3%. Also, the inhibition of growth at 100 µg/mL with Colletotrichum camelliae [3] was 37%. Besides, the inhibition of growth at 2000 µg/mL in the assay on Colletotrichum camelliae [4] is 100%. Besides, in the assay with Colletotrichum camelliae [5], the MIC came to 1380 µg/mL (≈ 8.92 mM). For the same compound, the inhibition of growth at 1000 µg/mL with Colletotrichum camelliae [6] is 50%.

Consider `COC(=O)c1ccccc1O` [METHYL SALICYLATE], for which, in the assay with Colletotrichum camelliae [1], the inhibition of growth at 1500 µg/mL worked out at 100%. For the same compound, the inhibition of growth at 500 µg/mL with Colletotrichum camelliae [2] is 50%. Besides, in the assay with Colletotrichum camelliae [3], the inhibition of growth at 100 µg/mL worked out at 42.6%. The inhibition of growth at 2000 µg/mL with Colletotrichum camelliae [4] was 100%. Moreover, in the assay on Colletotrichum camelliae [5], the MIC came to 1770 µg/mL (≈ 11.6 mM). The inhibition of growth at 1000 µg/mL with Colletotrichum camelliae [6] came to 55.6%.

As to `OCCc1ccccc1` [PHENYLETHYL ALCOHOL], the inhibition of growth at 1500 µg/mL in the assay on Colletotrichum camelliae [1] amounted to 85.2%. Besides, the inhibition of growth at 500 µg/mL in the assay on Colletotrichum camelliae [2] amounted to 46.3%. Besides, the inhibition of growth at 100 µg/mL in the assay with Colletotrichum camelliae [3] came out at 51.9%. Also, the inhibition of growth at 2000 µg/mL with Colletotrichum camelliae [4] amounted to 92.6%. For the same compound, the MIC in the assay with Colletotrichum camelliae [5] came out at 2040 µg/mL (≈ 16.7 mM). Further, the inhibition of growth at 1000 µg/mL with Colletotrichum camelliae [6] stood at 70.4%.

For the origin of these results see ChEMBL document CHEMBL3045126, “Antifungal activities of major tea leaf volatile constituents toward Colletorichum camelliae Massea” (2006).
